{"data": "Results of several laboratories", "target": "Mitogen-activated protein kinase 4 (MAPK4, Homo sapiens, UniProt P31152)", "note": "Lines come from different studies, so protocols differ."}
{"test": "cell-free assay, competition with immobilised ligand", "conditions": "1 µM", "remaining binding": "86%", "SMILES": "O=C1NC(c2ccccn2)Sc2ccccc21 (stereo not drawn)"}
{"test": "binding", "conditions": "1 µM", "remaining binding": "100%", "SMILES": "CC1CCCN1c1nccc(-c2cnn3ncccc23)n1 (stereo not drawn)"}
{"test": "binding, competition with immobilised ligand", "conditions": "1 µM", "remaining binding": "99%", "SMILES": "COc1cnc(Nc2cccc(S(N)(=O)=O)c2)nc1N1CCN(c2ccccc2)C(=O)C1"}
{"test": "binding", "conditions": "1 µM", "remaining binding": "100%", "SMILES": "CN(C)c1nccc(-c2cnn3ncccc23)n1"}
{"test": "cell-free assay, competition with immobilised ligand", "conditions": "5 µM", "remaining binding": "100%", "SMILES": "COc1ncc2cc3ccccc3nc2c1C#N"}
{"test": "binding, competition with immobilised ligand", "conditions": "1 µM", "remaining binding": "100%", "SMILES": "c1ccc(N2CCN(Cc3nc4ccccc4[nH]3)CC2)nc1"}
{"test": "binding", "conditions": "1 µM", "remaining binding": "93%", "SMILES": "C[C@H]1CCN(c2nccc(-c3cnn4ncccc34)n2)C1"}
{"test": "cell-free assay, competition with immobilised ligand", "conditions": "1 µM", "remaining binding": "100%", "SMILES": "Cn1nc(C(F)(F)F)cc1-c1cnc(N2CCc3cc(S(=O)(=O)Nc4c(F)cc(Cl)cc4F)cc(N4CCCC4=O)c32)nc1"}
{"test": "binding, competition with immobilised ligand", "conditions": "1 µM", "remaining binding": "96%", "SMILES": "Nc1ncc2c(n1)-c1c([nH]c3ccc(C#CC4CC4)cc13)CCCC2"}
{"test": "binding", "conditions": "1 µM", "remaining binding": "94%", "SMILES": "Cc1cnn2ncc(-c3ccnc(N(C)C)n3)c2c1"}
{"test": "binding, competition with immobilised ligand", "conditions": "10 µM", "remaining binding": "95%", "SMILES": "c1cncc(-c2cccc(Nc3nccc(NC4CCCCC4)n3)c2)c1"}
{"test": "binding, competition with immobilised ligand", "conditions": "1 µM", "remaining binding": "20%", "SMILES": "O=C(c1ccc(Nc2ncc(Cl)c(-c3cc4ccccc4s3)n2)cc1)N1CCC(N2CCCC2)CC1"}
{"test": "cell-free assay, competition with immobilised ligand", "conditions": "1 µM", "remaining binding": "100%", "SMILES": "CC(=O)c1c(NS(C)(=O)=O)c2cc(-c3ccc(Cl)cc3)c(-c3ccc(Cl)cc3Cl)nc2n(C)c1=O"}
{"test": "binding, competition with immobilised ligand", "conditions": "1 µM", "remaining binding": "88%", "SMILES": "O=C(NCCCN1CCOCC1)c1ccc(Nc2nccc(-c3cc4ccccc4s3)n2)cc1"}
{"test": "cell-free assay, competition with immobilised ligand", "conditions": "1 µM", "remaining binding": "100%", "SMILES": "CCOCCn1cc(C(=O)Nc2ccc(-n3nc(-c4cccnc4)cc3C(F)(F)F)cn2)ccc1=O"}
{"test": "binding, competition with immobilised ligand", "conditions": "1 µM", "remaining binding": "1.4%", "SMILES": "O=C(NCCCN1CCOCC1)c1ccc(Nc2ncc(Cl)c(-c3ccc(Cl)s3)n2)cc1"}
{"test": "cell-free assay, competition with immobilised ligand", "conditions": "1 µM", "remaining binding": "95%", "SMILES": "O=C(Nc1cnc(Oc2ccc(F)cc2)nc1)N1CCc2ncccc2[C@@H]1c1ccc(F)cc1"}
{"test": "binding", "conditions": "1 µM", "remaining binding": "100%", "SMILES": "N[C@H]1CCN(c2nccc(-c3cnn4ncccc34)n2)C1"}
{"test": "binding, competition with immobilised ligand", "conditions": "1 µM", "remaining binding": "96%", "SMILES": "COc1cnc(Nc2cccc(S(N)(=O)=O)c2)nc1N1CCN(c2ccccc2)CC1"}
{"test": "binding", "conditions": "1 µM", "remaining binding": "100%", "SMILES": "CN(C)c1ncc(F)c(-c2cnn3ncccc23)n1"}
{"test": "binding, competition with immobilised ligand", "conditions": "1 µM", "remaining binding": "100%", "SMILES": "O=C(Nc1c[nH]nc1C(=O)NC1CCNCC1)c1cc(F)cc(F)c1"}
